High-throughput results: PubChem, several laboratories
Fh CTSL1 inh – counter-screen for PFM18AAP inhibitors: inhibitors of F. hepatica cathepsin L1; recombinant F. hepatica cathepsin L1, Z-Leu-Arg-MCA fluorescence; inhibition, % at 5.96 µM; hit rate 0.49% among 300,000;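 active = inhibition above the mean of all tested compounds plus 3 SD, set per screening campaign, cut at about 17% in these data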
Apaf1 inhib – blocks human Apaf-1 apoptosome activity; inhibition, % at 20 µM; O14727; hit rate 0.71% among 330,000; reconstituted apoptosome caspase-3 activity, DEVD-Rh110 fluorescence; AID 489030; active = inhibition of at least 40% at 20 µM
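Material: reconstituted apoptosome with Apaf-1, cytochrome c, caspase-9, procaspase-3, dATP / Buffer or medium: pH 7.5 Hepes buffer with CHAPS, BSA, DTT / Also added: cytochrome c with DEVD-Rh110 / Schedule: compound with Apaf-1, dATP, procaspase-3 30 min, then 50 min reaction, room temperature / Technique: rhodamine 110 fluorescence at Ex 480/Em 540 nm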
TDP2 inh – blocks human TDP2 phosphodiesterase activity. O95551. recombinant TDP2, T5PNP hydrolysis, p-nitrophenol absorbance 415 nm. inhibition, % at 12.8 µM. hit rate 0.34% among 370,000;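 active = inhibition above the mean of all tested compounds plus 3 SD, set per campaign, cut at about 25% in these data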
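Assay system: Recombinant human TDP2 | Quantity: 120 nM TDP2 per well | Incubation: 2 h at 37 °C | Signal: Epi absorbance | Evaluation: Percent inhibition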
GSTO1 inh – counter-screen for RBBP9 inhibitors: inhibitors of human GSTO1 | recombinant GSTO1, activity-based probe fluorescence polarization | inhibition, % at 5.96 µM | hit rate 1.1% among 300,000;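 active = inhibition above the campaign mean inhibition plus 3 SD, cut at about 35% in these data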
PAD4 inh – inhibitors of human PAD4. inhibition, % at 6.36 µM. recombinant PAD4, RCA probe fluorescence polarization. Q9UM07. hit rate 0.41% among 330,000;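 active = percent inhibition above a cutoff equal to the mean of all tested compounds plus 3 SD, cut at about 15% in these data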
Hits are given with their value; - = inactive; . = no result given. Rows were chosen to be rich in hits. Some 1.8% of all compounds tested hit in one or more screens of this group.

SMILES	Fh CTSL1 inh	Apaf1 inhib	TDP2 inh	GSTO1 inh	PAD4 inh
Cc1nn(-c2ccccc2)c2sc(C(=O)NCCc3ccc(Cl)cc3)cc12	.	.	-	.	.
COCCCNC(=O)C[C@H]1C[C@H](C(=O)N2CCCCC2)[C@@]2(CCc3ccccc3)c3[nH]c4cc(-c5ccco5)ccc4c3CCN2C1=O	.	-	-	.	-
Cc1onc(-c2ccccc2)c1C(=O)NNC(=O)c1ccccc1	.	-	-	.	-
O=C(CCCn1c(SCc2cc(=O)n3cc(Cl)ccc3n2)nc2ccccc2c1=O)NCC1CCCO1 (stereo not given)	-	-	-	-	-
O=C(O)CC1S/C(=N/N=C/C=C/c2ccccc2[N+](=O)[O-])NC1=O (stereo not given)	-	-	-	-	-
O=C(CC1(O)C(=O)Nc2ccc(Br)cc21)c1ccccc1 (stereo not given)	.	.	-	.	.
c1ccc([C@H]2CNCCN2CCc2cccc3ccccc23)cc1	.	55	-	.	-
Cn1c(=NC(=O)c2ccco2)sc2ccccc21	-	-	-	36	-
Cc1ccc(S(=O)(=O)Nc2cc(C(C(=O)OC(C)C)C(=O)C(F)(F)F)c(O)c3ccccc23)c(C)c1 (stereo not given)	-	-	-	44	-
COc1ccc(C(CNC(=O)CSc2ccc(Br)cc2C)N2CCOCC2)cc1 (stereo not given)	24	-	-	-	-
CC(C(=O)N1CCN(Cc2ccc3c(c2)OCO3)CC1)c1ccc([N+](=O)[O-])cc1 (stereo not given)	18	-	-	-	-
O=C(COC(=O)c1ccc2c(c1[N+](=O)[O-])C(=O)c1ccccc1C2=O)NC1CC1	21	-	-	-	-
O=S(=O)(Nc1nc(-c2sccc2Cl)cs1)c1cc(Cl)ccc1Cl	-	-	.	40.1	-
CCOC(=O)C[n+]1c(C)sc2ccc(OC)cc21	-	-	.	-	18
CC(C)(C)OC(=O)NCCCCC1=CC2=CC(=O)C(C)(OC(=O)c3ccco3)C(=O)C2=CO1 (stereo not given)	-	-	.	41	-
Cc1oc2cc(O)ccc2c(=O)c1Oc1ccc2ccccc2c1	-	-	-	37	-
CCCCCOCC1CC(C/C(C)=N/NC(N)=S)C(=O)O1 (stereo not given)	18	-	-	-	-
CN1CCN(S(=O)(=O)c2ccc(NC(=O)COc3ccccc3)cc2)CC1	-	-	-	-	-
C=CCCC(=O)N1CCC(C(=O)NCC2COc3ccccc3O2)CC1 (stereo not given)	.	.	-	.	.
COc1ccc2c(c1)CN1C(=O)N(C3CCCC3)S(=O)(=O)CC21 (stereo not given)	.	.	-	.	.
CCCCNC(=O)N1CCC(c2nc3ccc(Cl)cc3[nH]2)CC1	.	.	-	.	.
COc1ccc(CCC(=O)Nc2c(-c3ccc(N(C)C)cc3)[nH][nH]c2=O)cc1	.	.	60	.	.
CC(C)(C)c1ccc(NC(=O)COC(=O)c2ccc([N+](=O)[O-])s2)cc1	-	.	-	40	-
Cc1ccc(/C=C/C(=O)NC2CCCCCCC2)o1	74.1	-	-	-	-
CN1CCN(C2=C(Cl)C(=O)N(c3ccc(Cl)cc3)C2=O)CC1	20	-	.	-	-
SMILES	Fh CTSL1 inh	Apaf1 inhib	TDP2 inh	GSTO1 inh	PAD4 inh
C#CCOCCOCCOCCNc1nc(N2CCN(C(=O)[C@H](Cc3cc4ccccc4[nH]3)n3cc([C@@H](N)C(C)CC)nn3)CC2)nc(N2CCN(C(=O)[C@H](Cc3cc4ccccc4[nH]3)n3cc([C@@H](N)Cc4ccc(O)cc4)nn3)CC2)n1 (stereo not given in full)	-	60	.	-	-
O=C(C(Cl)Cl)N1CCN(Cc2ccccc2)CC1	-	-	-	35	-
O=c1cc(O)n(C2CCCCCC2)c(=O)[nH]1	-	-	-	36	-
Cc1ccc(N2C(=O)C(Cl)=C(NCCO)C2=O)c(C)c1	-	-	-	-	-
CCN(CC)C(=O)[C@H]1C[C@@H]2[C@H](C[C@@H](c3ccccc3)[C@H]1C)N(c1ccc(F)cc1)C(=O)N2C/C=C(\C)CCC=C(C)C	.	.	-	.	.
COc1ccc(N2C(=O)CSC23C(=O)Nc2ccccc23)cc1OC (stereo not given)	-	-	-	-	-
CCOc1ccc(CC(=O)NCc2ccc3c(c2)cc(C)n3C)cc1	-	-	-	-	-
CCNC(=S)NS(=O)(=O)c1ccccc1	-	-	-	-	-
Cc1ccc(Cn2cc(COC(=O)Nc3ccc(F)cc3)nn2)cc1	.	.	-	.	.
CNC(=O)c1ccccc1C1(O)c2ccccc2CCc2ccccc21	.	.	-	.	.
COc1ccc(C[C@H]2CN3C(=NC[C@@H]3Cc3ccccc3)N2C[C@H](C)NC(=O)CCC2CCCCC2)cc1	.	51.6	.	.	.
N#Cc1c(N)nc2c(c1N)CC(=O)N2c1ccccc1-c1ccccc1	-	-	-	-	-
COC(=O)[C@]12C[C@H](CC(=O)N3CCC(c4ccccc4)CC3)C(=O)N(CCC3=CCCCC3)C1=C[C@H](C1CCCC1)O[C@@H]2C	.	.	-	.	.
CCOC(=O)/C=C/C(=O)Nc1ccc(S(=O)(=O)N2CCCCCC2)cc1	31.2	-	-	-	-
Nc1ccccc1C(=O)NCCCN1CCOCC1	-	-	-	-	-
O=C1c2ccccc2-c2onc3ccc(NCCCn4ccnc4)c1c23	-	-	.	105	106
COc1ccc(S(=O)(=O)Nc2ccccc2C(=O)OC2CCCN(C)C2)cc1OC (stereo not given)	27.4	-	-	-	-
COC(=O)[C@H]1[C@@H](O)[C@@]2(O)c3c(OC)cc(OC)cc3O[C@@]2(c2ccc(OC)cc2)[C@@H]1c1ccc(F)cc1	.	.	-	.	.
O=C(O)c1[nH]c2ccccc2c1C(c1cc(Br)ccc1O)c1c(C(=O)O)[nH]c2ccccc12	-	-	-	59	-
CC(NC(=O)CN1C(=O)c2ccccc2C1=O)c1ccccc1 (stereo not given)	-	-	-	-	-
C=CCn1c(SCC(=O)Nc2ccccc2-c2ccccc2)nnc1-c1ccccc1	.	.	-	.	.
O=C(O)c1[nH]c2ccccc2c1C(c1c(F)cccc1Cl)c1c(C(=O)O)[nH]c2ccccc12	-	-	-	41	-
COc1ccc(C(=O)CSc2nc(SC)ns2)cc1OC	-	-	-	-	-
O=C(COC(=O)c1ccc([N+](=O)[O-])s1)Nc1cccc(S(=O)(=O)NC2=NCCCCC2)c1	70	-	-	-	-
COC(=O)[C@]12C[C@H](CC(=O)NCc3ccc(C)o3)C(=O)N(Cc3ccccc3)C1=C[C@H](C(C)C)O[C@@H]2C1CC1	.	.	-	.	.
CCCCC/C=C\C/C=C\C/C=C\CCCCC(=O)O	34	-	-	-	-
O=C(/C=C/C=C/c1ccccc1)CC1(O)C(=O)N(CCc2ccccc2)c2ccccc21 (stereo not given)	18	-	-	-	-
Oc1cc(Br)ccc1C=Nc1ccc(N2CCCCC2)cc1	-	-	-	53	-
Cc1nc(N2CCCC2)c2nnn(Cc3ccccc3Cl)c2n1	18	-	-	-	-
CCOC(=O)/C=C/C(=O)Nc1ccc(-c2nnc3n2CCCCC3)cc1	37.4	-	-	-	-
